Data set [1] can be described thus: AUClast in Sprague-Dawley rat at 10 mg/kg, po by LC-MS/MS analysis. Format: ADME, organism-based. Particulars: in vivo. Set-up: dose 10 mg/kg, route oral, time 0 - last. The essentials: (§1)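 Male SD rats, 8 weeks old, acclimatised at least 1 week; compound dissolved at 10 mg/2 mL in N-methyl-2-pyrrolidone/Tween80/water (1:2:7) by 5 min sonication, given 10 mg/kg by oral gavage at 2 mL/kg (n = 5). Heart-puncture blood drawn at 30 min and 3 h, plasma spun and stored at -70 °C. Samples mixed with carbamazepine internal standard in acetonitrile and assayed by LC-MS/MS.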

Data set [2] in a line: Drug excretion in Sprague-Dawley rat at 10 mg/kg, iv by LC-MS/MS analysis. Format: ADME, organism-based. To be noted: in vivo, read-out: Drug excretion.
Data set [3] can be described thus: Tmax in Sprague-Dawley rat at 10 mg/kg, po by LC-MS/MS analysis. In kind it is ADME, organism-based. To be noted: in vivo. Summed up:
as §1

Data set [4] can be described thus: AUC (0 to infinity) in Sprague-Dawley rat at 10 mg/kg, po by LC-MS/MS analysis. Set-up: dose 10 mg/kg, route oral, time infinity. To be noted: in vivo. Format: ADME, organism-based. Summed up:
as §1

The nature of data set [5]: Drug excretion in Sprague-Dawley rat at 10 mg/kg, po by LC-MS/MS analysis. In kind it is ADME, organism-based. Particulars: in vivo, read-out: Drug excretion.
Data set [6] deals with Translocator protein (Rattus norvegicus, UniProt P16257). The data set is described as follows: Displacement of [3H]PK11195 from TSPO in Sprague-Dawley rat cerebral cortex membranes after 60 mins by microbeta liquid scintillation counting method. Set-up: species or system Membrane. (In general: Displacement assays read how much labelled ligand stays bound in the presence of the test substance.)
Chain of Translocator protein (Rattus norvegicus, UniProt P16257) (P16257 whole entry, looked up): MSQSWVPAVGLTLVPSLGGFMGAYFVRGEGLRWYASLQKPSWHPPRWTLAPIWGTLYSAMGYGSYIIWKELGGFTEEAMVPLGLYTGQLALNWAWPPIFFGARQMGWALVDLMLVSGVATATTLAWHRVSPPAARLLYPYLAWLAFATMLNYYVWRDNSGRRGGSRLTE

The target in data set [7] is Translocator protein (Mus musculus) (UniProt P50637). The data set is described as follows: Inhibition of TSPO in mouse HT22 cells assessed as inhibition of amyloid beta (1 to 42)-induced toxicity at 5 uM after 24 hrs by MTT assay relative to control. Format: cell-based. To be noted: HT-22. Summed up:
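HT22 cells at 5000 per well were treated with compound (5 µM), with or without Aβ1-42 (5 µM), for 24 h at 37 °C. MTT was added for 2 h, then solubilising solution (10% Triton X-100 in isopropanol with 0.1 M HCl) for 2 h more. Absorbance read at 560 nm; % inhibition normalised to vehicle, and viability taken from compound-only wells.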
(Tetrazolium assays rely on reduction of a dye to a coloured formazan, in cell work by metabolically active cells.)

For data set [8], the system named is Mus musculus. The data set is described as follows: Reversal of coginitive deficit in double APP/PS1 transgenic Alzheimer's disease mouse model assessed as increase in freezing response at 30 mg/kg, po daily for 1 month by contextual fear conditioning test. Format: functional.
The target of data set [9] is Translocator protein (Homo sapiens, UniProt P30536). The data set is described as follows: Binding affinity to recombinant human TSPO by SPR assay. The essentials:
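Biacore T200 at 25 °C with recombinant human TSPO (18 kDa) amine-coupled to a CM5 chip in 10 mM sodium acetate pH 4.5, giving 4000–6000 RU. Compounds from 10 mM DMSO stocks were diluted in PBS-P; running buffer held 1.0% DMSO. Five concentrations, 0.01–5 µM, were injected at 50 µL/min (120 s contact, 300 s dissociation), with blanks and regeneration. KD reported.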
A general note: SPR reads the build-up and loss of mass on a sensor chip optically.

The target in a further data set is CYP2C19 (Homo sapiens, UniProt P33261). The data set is described as follows: Inhibition of recombinant human CYP2C19 expressed in baculosomes coexpressing rabbit NADPH-P450 reudctase assessed as residual activity at 10 uM preincubated for 5 mins followed by substrate and NADP+ addition measured after 20 mins by fluorescence assay relative to control. To be noted: read-out: Activity. Format: ADME. Summed up:
(§2)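 Vivid CYP450 kit: recombinant human CYP isozyme in Baculosomes with rabbit NADPH-P450 reductase, plus regeneration system (3.3 mM glucose-6-phosphate, 0.3 U/mL G6PDH in 100 mM potassium phosphate, pH 8.0). Mixture preincubated with sample for 5 min at 37 °C. Vivid substrate and 0.1 mM NADP+ were then added, and remaining activity read by fluorescence after 20 min.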

Data set [10] in a line: Ratio of drug level in brain to plasma in Sprague-Dawley rat at 10 mg/kg, iv at 2 hrs post dose by LC-MS/MS analysis. In kind it is ADME, organism-based. To be noted: brain and plasma, read-out: BPR. The essentials:
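After intravenous dosing at 10 mg/kg in male SD rats, brain and plasma were sampled at 2 h. Each was mixed with carbamazepine internal standard in acetonitrile and analysed by LC-MS/MS.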

Data set [11] in a line: Terminal half life in Sprague-Dawley rat at 10 mg/kg, iv by LC-MS/MS analysis. Format: ADME, organism-based. Particulars: in vivo, read-out: beta t1/2. Summed up: (§3)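 Male SD rats, 8 weeks old, given 10 mg/kg intravenously (n = 4). Plasma mixed with carbamazepine internal standard in acetonitrile, vortexed, centrifuged at 10,000×g, and the supernatant analysed by LC-MS/MS. Parameters reported as mean ± SD.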

The target of another data set is CYP3A4 (Homo sapiens, UniProt P08684). The data set is described as follows: Inhibition of recombinant human CYP3A4 expressed in baculosomes coexpressing rabbit NADPH-P450 reudctase assessed as residual activity at 10 uM preincubated for 5 mins followed by substrate and NADP+ addition measured after 20 mins by fluorescence assay relative to control. Format: ADME. Particulars: read-out: Activity. Summed up:
as §2

The nature of data set [12]: Cmax in Sprague-Dawley rat at 10 mg/kg, po by LC-MS/MS analysis. Particulars: in vivo. Set-up: dose 10 mg/kg, route oral. Format: ADME, organism-based. Summed up: as §1
For a further data set, the target named is CYP2C9 (Homo sapiens, UniProt P11712). The data set is described as follows: Inhibition of recombinant human CYP2C9 expressed in baculosomes coexpressing rabbit NADPH-P450 reudctase assessed as residual activity at 10 uM preincubated for 5 mins followed by substrate and NADP+ addition measured after 20 mins by fluorescence assay relative to control. In kind it is ADME. To be noted: read-out: Activity. The essentials:
as §2

A short description of data set [13]: Total clearance in Sprague-Dawley rat at 10 mg/kg, iv by LC-MS/MS analysis. Format: ADME, organism-based. To be noted: in vivo. The essentials:
as §3

Data set [14] in a line: AUClast in Sprague-Dawley rat at 10 mg/kg, iv by LC-MS/MS analysis. In kind it is ADME, organism-based. More on the design: dose 10 mg/kg, route intravenous, time 0 - last. To be noted: in vivo. Summed up: as §3
Data set [15] is described as follows: Volume of distribution at steady state in Sprague-Dawley rat at 10 mg/kg, iv by LC-MS/MS analysis. In kind it is ADME, organism-based. To be noted: in vivo, read-out: Vdss. Summed up: as §3
The test system of data set [16] is Mus musculus. The data set is described as follows: Cognition enhancing effect in ICR mouse model of acute Alzheimer's disease assessed as reversal of amyloid beta (1 to 42)-induced cognitive deficit by measuring spatial working memory at 30 mg/kg, ip daily for 6 days measured on day 7 by Y maze spontaneous alteration test relative to control. In kind it is functional. The essentials:
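Male ICR mice (6 weeks, 30–33 g) received Aβ1-42 500 pmol ICV in 10% DMSO/PBS. Compound in 20% cyclodextrin was given at 30 mg/kg daily for 6 days (n = 7 per group). One day later, each mouse explored a three-arm Y-maze for 8 min, and the sequence of arm entries was used to calculate % spontaneous alternation.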

In data set [17] the target is Translocator protein (Mus musculus) (UniProt P50637). The data set is described as follows: Inhibition of TSPO in mouse HT22 cells assessed as inhibition of amyloid beta (1 to 42)-induced ROS generation at 5 uM after 6 hrs by DCFDA staining based fluorescence assay relative to control. In kind it is cell-based. To be noted: HT-22.
Chain of Translocator protein (Mus musculus) (P50637 whole entry, looked up): as the sequence (P16257 whole entry, looked up) above, with S2P, Q3E, I67V, E77D, V110A, M113L, M149V, T168P counted along it
A short description of data set [18]: Cytotoxicity against mouse HT22 cells assessed as cell viability at 5 uM after 24 hrs by MTT assay relative to control. Format: toxicity, HT-22. Particulars: read-out: Activity. Summed up:
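MTT was added for 2 h, then solubilising solution (10% Triton X-100 in isopropanol with 0.1 M HCl) for 2 h more. Absorbance read at 560 nm; % inhibition normalised to vehicle, and viability taken from compound-only wells.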

In the next data set the target is CYP2D6 (Homo sapiens, UniProt P10635). The data set is described as follows: Inhibition of recombinant human CYP2D6 expressed in baculosomes coexpressing rabbit NADPH-P450 reudctase assessed as residual activity at 10 uM preincubated for 5 mins followed by substrate and NADP+ addition measured after 20 mins by fluorescence assay relative to control. Format: ADME. Particulars: read-out: Activity. The essentials:
as §2

The values below come from ChEMBL document CHEMBL3877298, “Discovery of benzimidazole derivatives as modulators of mitochondrial function: A potential treatment for Alzheimer's disease” (Eur J Med Chem, 2017).

pIC50, pKd, pKi: −log10 of the molar value.

Chain of CYP2C9 (P11712 whole entry): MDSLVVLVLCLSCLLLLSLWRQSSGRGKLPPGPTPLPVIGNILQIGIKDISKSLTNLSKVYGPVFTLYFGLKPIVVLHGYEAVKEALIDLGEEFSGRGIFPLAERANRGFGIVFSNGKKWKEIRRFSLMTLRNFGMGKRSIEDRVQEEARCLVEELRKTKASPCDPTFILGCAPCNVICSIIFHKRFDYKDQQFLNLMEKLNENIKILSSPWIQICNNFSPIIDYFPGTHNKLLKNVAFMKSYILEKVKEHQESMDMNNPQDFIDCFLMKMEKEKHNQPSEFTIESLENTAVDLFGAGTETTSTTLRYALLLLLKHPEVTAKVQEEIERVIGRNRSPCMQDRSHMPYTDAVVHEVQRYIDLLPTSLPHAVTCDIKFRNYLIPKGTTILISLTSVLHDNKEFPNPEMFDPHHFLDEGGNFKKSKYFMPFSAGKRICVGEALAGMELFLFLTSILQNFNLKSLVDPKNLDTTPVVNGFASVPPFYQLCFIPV
Chain of CYP2D6 (P10635 whole entry): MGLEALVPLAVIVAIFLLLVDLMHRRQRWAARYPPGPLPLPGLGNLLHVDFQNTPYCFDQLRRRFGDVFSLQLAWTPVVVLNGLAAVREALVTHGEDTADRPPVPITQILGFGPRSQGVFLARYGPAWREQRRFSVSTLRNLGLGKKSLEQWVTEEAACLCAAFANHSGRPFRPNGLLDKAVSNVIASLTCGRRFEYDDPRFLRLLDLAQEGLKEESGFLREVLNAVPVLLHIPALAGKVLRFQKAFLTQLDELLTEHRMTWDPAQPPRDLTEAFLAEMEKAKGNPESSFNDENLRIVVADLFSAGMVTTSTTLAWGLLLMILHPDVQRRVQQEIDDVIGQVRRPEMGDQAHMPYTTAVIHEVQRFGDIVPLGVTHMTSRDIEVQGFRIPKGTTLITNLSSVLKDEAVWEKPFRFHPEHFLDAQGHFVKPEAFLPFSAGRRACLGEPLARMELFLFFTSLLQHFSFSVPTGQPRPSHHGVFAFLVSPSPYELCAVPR
Chain of Translocator protein (Homo sapiens, UniProt P30536) (P30536 whole entry): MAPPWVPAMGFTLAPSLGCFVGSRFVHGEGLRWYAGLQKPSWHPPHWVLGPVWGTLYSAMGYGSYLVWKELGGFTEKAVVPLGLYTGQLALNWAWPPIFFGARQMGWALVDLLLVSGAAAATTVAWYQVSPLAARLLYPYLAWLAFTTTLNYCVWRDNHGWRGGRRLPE
Chain of CYP3A4 (P08684 whole entry): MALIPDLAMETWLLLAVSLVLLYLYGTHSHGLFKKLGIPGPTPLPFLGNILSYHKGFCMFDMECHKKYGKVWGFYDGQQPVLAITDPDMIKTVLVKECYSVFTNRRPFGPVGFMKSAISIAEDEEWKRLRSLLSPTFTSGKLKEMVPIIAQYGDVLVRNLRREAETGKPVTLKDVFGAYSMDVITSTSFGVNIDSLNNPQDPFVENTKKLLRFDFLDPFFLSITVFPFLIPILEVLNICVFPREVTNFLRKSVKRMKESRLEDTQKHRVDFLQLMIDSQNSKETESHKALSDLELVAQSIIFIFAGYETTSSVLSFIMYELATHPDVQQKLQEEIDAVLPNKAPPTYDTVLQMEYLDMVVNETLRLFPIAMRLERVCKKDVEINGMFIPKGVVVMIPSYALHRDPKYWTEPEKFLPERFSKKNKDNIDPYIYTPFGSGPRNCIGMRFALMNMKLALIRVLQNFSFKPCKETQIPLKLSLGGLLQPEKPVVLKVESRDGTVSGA
Chain of CYP2C19 (P33261 whole entry): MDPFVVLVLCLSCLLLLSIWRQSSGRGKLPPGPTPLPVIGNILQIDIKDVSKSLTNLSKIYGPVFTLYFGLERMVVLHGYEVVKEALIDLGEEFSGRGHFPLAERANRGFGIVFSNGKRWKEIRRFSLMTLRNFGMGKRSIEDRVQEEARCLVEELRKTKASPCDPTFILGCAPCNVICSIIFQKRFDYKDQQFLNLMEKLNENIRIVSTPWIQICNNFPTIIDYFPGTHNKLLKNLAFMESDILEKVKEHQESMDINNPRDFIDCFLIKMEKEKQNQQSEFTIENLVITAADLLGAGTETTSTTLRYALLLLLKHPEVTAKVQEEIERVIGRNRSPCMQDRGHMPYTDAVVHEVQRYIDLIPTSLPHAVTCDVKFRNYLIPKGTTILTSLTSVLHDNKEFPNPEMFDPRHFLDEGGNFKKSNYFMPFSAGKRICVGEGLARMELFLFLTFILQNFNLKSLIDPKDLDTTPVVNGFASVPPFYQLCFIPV

The term AUC(0-t) denotes the area under the concentration-time curve up to a stated or last time point. As a reminder, the Tmax is the time from dosing to the highest level. For orientation: AUC(0-inf) means the area under the concentration-time curve extrapolated to infinity. Low readings indicate low exposure, high ones high exposure. One may read the pIC50 as the IC50 on a negative log10 scale, so that one unit is a factor of ten. High values mean a low IC50, low ones a high IC50. The term pKi denotes the negative decadic logarithm of the Ki, by convention in mol/L. A low value points to a high Ki. Broadly, the inhibition is the drop in the measured response relative to a control, in per cent. Broadly, the pKd is the Kd on a negative log10 scale, so that one unit is a factor of ten. For orientation: Cmax means the peak of the concentration-time curve. For orientation: clearance means a measure of how efficiently the substance is removed, as volume per time. Read a low clearance as inefficient removal. On to `Cc1ccc(C(C)C)cc1NC(=O)Cn1c(Cc2c(Cl)cccc2Cl)nc2ccccc21`, for which the AUC(0-t) in data set [1] is 128 ng·h/mL; in data set [14], 1750 ng·h/mL. For the same molecule, the figures for the dose excreted in data set [2] and in data set [5] were 0.03% and 0.01%, respectively. Also, the Tmax in [3] was 0.55 h. The molecule further gave an AUC(0-inf) in [4] of 136 ng·h/mL. On Translocator protein [6], this molecule had a pIC50 of 7.13. The pKi at Translocator protein [6] was 7.64. The figures for the inhibition in [7] and in [17] were 30% and 85%, respectively. For the same molecule, the Activity came to 12% in the data set on Mus musculus [8] and 72% with Mus musculus [16]. On Translocator protein [9], the pKd is 6.97. Further, the activity at 20 min, 10 µM at CYP2C19 worked out at 57.3%; at CYP3A4 it was 224%; at CYP2C9, 54.7%; on CYP2D6 it was 140%. The Kp at 2 h in data set [10] was 2.88. In data set [11], the half-life came out at 2.62 h. This molecule had a Cmax in [12] of 70 ng/mL. Moreover, in [13], the clearance came to 54.5 mL/min/kg. Besides, the Vd in [15] came to 6.21 L/kg. Besides, the viability at 24 h, 5 µM in data set [18] lay in the range of 88 to 109%.
